In ChEMBL document CHEMBL4184131, “Cyclotheonellazoles A-C, Potent Protease Inhibitors from the Marine Sponge Theonella aff. swinhoei” (J Nat Prod, 2017):
pIC50: −log10 of the molar value. Converted amounts (≈) assume the structure as drawn. Starred links: 1 amine or outer side, 2 acyl side, 3 side chain; linkers in the order of their positions; H or OH if unused. Positions of bridges follow the written chain, without caps; N, C: chain ends. Non-standard residues stand in square brackets, D forms with d. Residues, ends and D or L forms follow the SMILES beside them. *: point of attachment. X2 = O=C(/C=C/c1csc([C@H](Cc2ccc(O)cc2)N[*:1])n1)[*:2]; X1 = CC[C@H](C)[C@H](N[*:1])C(=O)C(=O)[*:2]; Benzoyl(4-OH) = O=C(c1ccc(O)cc1)*; Cya = N[C@@H](CS(=O)(=O)O)C(=O)O; Nva = CCC[C@H](N)C(=O)O; Abu = CC[C@H](N)C(=O)O; Dap = NC[C@H](N)C(=O)O

Columns and labels:
[1] = Inhibition of elastase (unknown origin) incubated for 20 mins using N-Suc-Ala-Ala-Ala-p-nitroanilide substrate by spectrophotometry; design: species or system Homo sapiens
Method in brief: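 Tris buffer (2.422 g Tris HCl/100 mL, pH 8.0). Enzyme stock 75 mg/mL and N-Suc-Ala-Ala-Ala-p-nitroanilide stock 0.9 mg/mL, both in buffer. Enzyme with sample preincubated 20 min at 30 °C before substrate addition. Absorbance at 405 nm followed kinetically over 20 min. Serial dilutions from 1 mg/mL DMSO stock; IC50 from four-parameter logistic fit.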

[2] = system: Plasmodium falciparum; test: Antiplasmodial activity against Plasmodium falciparum assessed as inhibition of parasite growth incubated for 48 hrs by colorimetry based p-LDH assay; assay type: functional, organism-based
[3] = Inhibition of chymotrypsin (unknown origin) incubated for 30 mins using Suc-Gly-Gly-phenylalanine-p-nitroanilide substrate by spectrophotometry; design: species or system Homo sapiens
Method in brief: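 In Tris buffer (0.6 g Tris HCl/100 mL, pH 7.5), enzyme and Suc-Gly-Gly-Phe-p-nitroanilide substrate each dissolved in buffer at 1 mg/mL. Enzyme and sample preincubated 5 min at 37 °C, then substrate added. Absorbance at 405 nm read kinetically over 30 min. Samples from 1 mg/mL DMSO stock serially diluted; IC50 fitted by four-parameter logistic model.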

[4] = system: Plasmodium falciparum; test: Antiplasmodial activity against Plasmodium falciparum; assay type: functional, organism-based

Row | Structure (SMILES) | pIC50 [1] | IC50 [2] | pIC50 [3] | IC50 [4]
1 | CC[C@H](C)[C@@H]1NC(=O)[C@H](CC(C)C)NC(=O)[C@@H](NC(=O)[C@H](C)NC(=O)CNC(=O)c2ccc(O)cc2)CNC(=O)[C@H](CS(=O)(=O)[O-])NC(=O)/C=C/c2csc(n2)[C@H](Cc2ccc(O)cc2)NC(=O)C1=O.[Na+] ({Benzoyl(4-OH)}-GA[Dap]L[X1][X2][Cya]; lactam 3-C) | 10.00 | > 20 µg/mL | 8.55 | –
2 | CC[C@@H]1NC(=O)[C@@H](NC(=O)[C@H](C)NC(=O)CNC(=O)c2ccc(O)cc2)CNC(=O)[C@H](CS(=O)(=O)[O-])NC(=O)/C=C/c2csc(n2)[C@H](Cc2ccc(O)cc2)NC(=O)C(=O)[C@H]([C@@H](C)CC)NC1=O.[Na+] ({Benzoyl(4-OH)}-GA[Dap][Abu][X1][X2][Cya]; lactam 3-C) | 10.00 | > 20 µg/mL | 8.64 | –
3 | CCC[C@@H]1NC(=O)[C@@H](NC(=O)[C@H](C)NC(=O)CNC(=O)c2ccc(O)cc2)CNC(=O)[C@H](CS(=O)(=O)[O-])NC(=O)/C=C/c2csc(n2)[C@H](Cc2ccc(O)cc2)NC(=O)C(=O)[C@H]([C@@H](C)CC)NC1=O.[Na+] ({Benzoyl(4-OH)}-GA[Dap][Nva][X1][X2][Cya]; lactam 3-C) | 10.47 | > 20 µg/mL | 9.21 | –
4 | CO[C@H]1C[C@H](CC[C@H](C)[C@H](O)[C@H](C)[C@H]2OC(=O)/C=C/C(C)=C/C[C@H](O)C[C@@H]3C=CC[C@@H](C[C@H](OC)[C@@H](C)[C@@H](O)C[C@@H](O)[C@H](C)[C@@H]([C@@H](C)[C@@H](O)[C@@H](C)CC[C@H]4C[C@H](OC)C[C@H](C)O4)OC(=O)/C=C/C(C)=C/C[C@H](O)C[C@@H]4C=CC[C@@H](C[C@H](OC)[C@@H](C)[C@@H](O)C[C@@H](O)[C@@H]2C)O4)O3)O[C@@H](C)C1 [Swinholide A] | – | – | – | 4.75 µg/mL (≈ 3.42 µM)
